The text below walks through data of ChEMBL document CHEMBL1255437, “Involvement of the beta subunit of RNA polymerase in resistance to streptolydigin and streptovaricin in the producer organisms Streptomyces lydicus and Streptomyces spectabilis” (2010).

In brackets after ≈: the same amount, converted by molar mass. Some results are limits rather than exact numbers.

Broadly, the MIC is the smallest concentration in the dilution series that meets the test's criterion for growth inhibition. Read a high MIC as a less susceptible organism.

Assay [1] relates to Streptomyces albus. The assay is described as follows: Antimicrobial activity against transconjugant Streptomyces albus carrying pEM4T-Sbeta after 5 to 7 days. The format is functional. In a few lines:
(§1)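 MIC by agar dilution. Spore suspensions were replica plated with a plate replicator onto Bennet's agar containing a range of streptolydigin or streptovaricin concentrations, then incubated 5 to 7 days at 30°C. Recombinant S. albus strains carried pEM4T-derived plasmids introduced by conjugation from E. coli ET12567(pUB307); producer strains and host S. albus J1074 were tested the same way.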

The subject of assay [2] is Streptomyces albus. The assay is described as follows: Antimicrobial activity against transconjugant Streptomyces albus carrying pEM4T-Sbeta103 with RNA polymerase beta subunit T638K mutant after 5 to 7 days. The format is functional. In a few lines:
as §1

The subject of assay [3] is Streptomyces albus. The assay is described as follows: Antimicrobial activity against transconjugant Streptomyces albus carrying pEM4T-Sbeta100 with RNA polymerase beta subunit I467L mutant after 5 to 7 days. The assay is classed as functional. In a few lines:
as §1

For a further assay, the system named is Streptomyces spectabilis. As to the kind of experiment: Antimicrobial activity against Streptomyces spectabilis NRRL 2494 after 5 to 7 days.
Assay [4] concerns Streptomyces albus. As to the kind of experiment: Antimicrobial activity against transconjugant Streptomyces albus carrying pEM4T-Sbeta205 with RNA polymerase beta subunit S470N mutant after 5 to 7 days. The format is functional. In a few lines:
as §1

Assay [5] relates to Streptomyces albus. As to the kind of experiment: Antimicrobial activity against transconjugant Streptomyces albus carrying pEM4T-Sbeta' after 5 to 7 days. The format is functional. Summed up:
as §1

The subject of assay [6] is Streptomyces albus. The assay is described as follows: Antimicrobial activity against transconjugant Streptomyces albus carrying pEM4T-Sbeta104 with RNA polymerase beta subunit A639S mutant after 5 to 7 days. The format is functional. Summed up:
as §1

Assay [7] concerns Streptomyces albus. The assay is described as follows: Antimicrobial activity against transconjugant Streptomyces albus carrying pEM4T-Sbeta105 with RNA polymerase beta subunit N474S/S475A mutant after 5 to 7 days. The format is functional. Summed up: as §1
The subject of assay [8] is Streptomyces albus. The assay is described as follows: Antimicrobial activity against transconjugant Streptomyces albus carrying pEM4T-Sbeta206 with RNA polymerase beta subunit A471S mutant after 5 to 7 days. The format is functional. Summed up: as §1
Assay [9] concerns Streptomyces albus. As to the kind of experiment: Antimicrobial activity against transconjugant Streptomyces albus carrying pEM4T-Sbeta101 with RNA polymerase beta subunit N474S mutant after 5 to 7 days. The assay is classed as functional. In a few lines:
as §1

Assay [10] deals with Streptomyces albus. As to the kind of experiment: Antimicrobial activity against transconjugant Streptomyces albus carrying pEM4T-Sbeta102 with RNA polymerase beta subunit S475A mutant after 5 to 7 days. The assay is classed as functional. Summed up:
as §1

Assay [11] concerns Streptomyces albus. As to the kind of experiment: Antimicrobial activity against transconjugant Streptomyces albus carrying pEM4T-Sbeta204 with RNA polymerase beta subunit L463I mutant after 5 to 7 days. The format is functional. In a few lines:
as §1

Assay [12] concerns Streptomyces albus. As to the kind of experiment: Antimicrobial activity against transconjugant Streptomyces albus carrying pEM4T-Abeta207 with RNA polymerase beta subunit S470N/A471S mutant after 5 to 7 days. The assay is classed as functional. Summed up:
as §1

Assay [13] concerns Streptomyces albus. The assay is described as follows: Antimicrobial activity against transconjugant Streptomyces albus carrying pEM4T-CASbeta after 5 to 7 days. The assay is classed as functional. In a few lines:
as §1

The subject of assay [14] is Streptomyces albus. As to the kind of experiment: Antimicrobial activity against transconjugant Streptomyces albus J1074 after 5 to 7 days. The format is functional. Summed up: as §1
Assay [15] has as its system Streptomyces albus. The assay is described as follows: Antimicrobial activity against transconjugant Streptomyces albus carrying pEM4T-Abeta202 with RNA polymerase beta subunit E485D mutant after 5 to 7 days. The assay is classed as functional. In a few lines: as §1
In assay [16] the test system is Streptomyces albus. The assay is described as follows: Antimicrobial activity against transconjugant Streptomyces albus carrying pEM4T-Lbeta103 with RNA polymerase beta subunit L555V mutant after 5 to 7 days. The format is functional. In a few lines:
as §1

Assay [17] concerns Streptomyces albus. The assay is described as follows: Antimicrobial activity against transconjugant Streptomyces albus carrying pEM4T-Lbeta105 with RNA polymerase beta subunit S624A mutant after 5 to 7 days. The assay is classed as functional. In a few lines: as §1
Assay [18] deals with Streptomyces albus. As to the kind of experiment: Antimicrobial activity against transconjugant Streptomyces albus carrying pEM4T-Abeta203 with RNA polymerase beta subunit F484L/E485D mutant after 5 to 7 days. The assay is classed as functional. In a few lines: as §1
In assay [19] the test system is Streptomyces albus. As to the kind of experiment: Antimicrobial activity against transconjugant Streptomyces albus carrying pEM4T-Lbeta101 with RNA polymerase beta subunit L485F mutant after 5 to 7 days. The format is functional. Summed up:
as §1

For assay [20], the system named is Streptomyces albus. The assay is described as follows: Antimicrobial activity against transconjugant Streptomyces albus carrying pEM4T-Abeta after 5 to 7 days. The format is functional. Summed up:
as §1

Assay [21] relates to Streptomyces albus. As to the kind of experiment: Antimicrobial activity against transconjugant Streptomyces albus carrying pEM4T-Lbeta108 with RNA polymerase beta subunit F593Y/M594L mutant after 5 to 7 days. The format is functional. Summed up: as §1
For assay [22], the system named is Streptomyces albus. The assay is described as follows: Antimicrobial activity against transconjugant Streptomyces albus carrying pEM4T-CALbeta after 5 to 7 days. The assay is classed as functional. Summed up:
as §1

The subject of assay [23] is Streptomyces albus. The assay is described as follows: Antimicrobial activity against transconjugant Streptomyces albus carrying pEM4T-Lbeta106 with RNA polymerase beta subunit A636S mutant after 5 to 7 days. The assay is classed as functional. In a few lines:
as §1

Assay [24] concerns Streptomyces albus. The assay is described as follows: Antimicrobial activity against transconjugant Streptomyces albus carrying pEM4T-Abeta201 with RNA polymerase beta subunit F484L mutant after 5 to 7 days. The format is functional. In a few lines:
as §1

For assay [25], the system named is Streptomyces albus. As to the kind of experiment: Antimicrobial activity against transconjugant Streptomyces albus carrying pEM4T-Lbeta104 with RNA polymerase beta subunit F593Y mutant after 5 to 7 days. The format is functional. In a few lines: as §1
Assay [26] relates to Streptomyces albus. The assay is described as follows: Antimicrobial activity against transconjugant Streptomyces albus carrying pEM4T-Lbeta102 with RNA polymerase beta subunit D486E mutant after 5 to 7 days. The format is functional. Summed up:
as §1

Assay [27] concerns Streptomyces albus. As to the kind of experiment: Antimicrobial activity against transconjugant Streptomyces albus carrying pEM4T-Lbeta after 5 to 7 days. The format is functional. Summed up:
as §1

Assay [28] relates to Streptomyces albus. The assay is described as follows: Antimicrobial activity against transconjugant Streptomyces albus carrying pEM4T after 5 to 7 days. The format is functional. Summed up:
as §1

In assay [29] the test system is Streptomyces albus. The assay is described as follows: Antimicrobial activity against transconjugant Streptomyces albus carrying pEM4T-Lbeta' after 5 to 7 days. The format is functional. In a few lines: as §1
The subject of assay [30] is Streptomyces albus. As to the kind of experiment: Antimicrobial activity against transconjugant Streptomyces albus carrying pEM4T-Lbeta107 with RNA polymerase beta subunit L485F/D486E mutant after 5 to 7 days. The format is functional. Summed up:
as §1

Another assay relates to Streptomyces lydicus. As to the kind of experiment: Antimicrobial activity against Streptomyces lydicus NRRL 2433 after 5 to 7 days. The format is functional. In a few lines:
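Spore suspensions replica-plated with a plate replicator onto Bennet's agar plates containing a range of streptolydigin and streptovaricin concentrations. Plates incubated 5 to 7 days at 30°C. MIC scored as growth inhibition on the solid medium. Strain NRRL2433 is the streptolydigin producer.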

The test system of assay [31] is Streptomyces albus. As to the kind of experiment: Antimicrobial activity against transconjugant Streptomyces albus carrying pEM4T-Lbeta100 with RNA polymerase beta subunit T458N mutant after 5 to 7 days. The assay is classed as functional. Summed up: as §1

Regarding `CO[C@H]1/C=C/O[C@@]2(C)Oc3c(C)c(O)c4c(O)c(c(/C=N/N5CCN(C)CC5)c(O)c4c3C2=O)NC(=O)/C(C)=C\C=C\[C@H](C)[C@H](O)[C@@H](C)[C@@H](O)[C@@H](C)[C@H](OC(C)=O)[C@@H]1C` [RIFAMPIN], the MIC against Streptomyces albus [1] is 40 µg/mL (≈ 48.6 µM); in the assay on Streptomyces albus [2] it was 20 µg/mL (≈ 24.3 µM); against Streptomyces albus [3] it was 40 µg/mL (≈ 48.6 µM); in the assay on Streptomyces spectabilis, > 40 µg/mL; against Streptomyces albus [4] it was 5 µg/mL (≈ 6.08 µM); against Streptomyces albus [5], 5 µg/mL (≈ 6.08 µM). Also, the MIC worked out at 40 µg/mL (≈ 48.6 µM) in the assay on Streptomyces albus [6]; 5 µg/mL (≈ 6.08 µM) against Streptomyces albus [7]; 5 µg/mL (≈ 6.08 µM) in the assay on Streptomyces albus [8]; 5 µg/mL (≈ 6.08 µM) in the assay on Streptomyces albus [9]; 40 µg/mL (≈ 48.6 µM) with Streptomyces albus [10]; 5 µg/mL (≈ 6.08 µM) in the assay on Streptomyces albus [11]. The MIC against Streptomyces albus [12] and against Streptomyces albus [13] was 40 µg/mL (≈ 48.6 µM) each time.

Take `CNC(=O)[C@@H](C)[C@H]1C(=O)/C(=C(O)/C=C/C(C)=C/[C@@H](C)[C@H]2O[C@@]3(C)O[C@H](C=C[C@@]34CO4)[C@@H]2C)C(=O)N1[C@@H]1CC[C@H](O)[C@H](C)O1` [STREPTOLYDIGIN]: the MIC was 1 µg/mL (≈ 1.66 µM) against Streptomyces albus [14]; 1 µg/mL (≈ 1.66 µM) in the assay on Streptomyces albus [15]; 1 µg/mL (≈ 1.66 µM) with Streptomyces albus [16]; 20 µg/mL (≈ 33.3 µM) in the assay with Streptomyces albus [17]; 9 µg/mL (≈ 15 µM) against Streptomyces albus [18]; 1 µg/mL (≈ 1.66 µM) in the assay with Streptomyces albus [19]. For the same molecule, the MIC with Streptomyces albus [20] turned out to be 1 µg/mL (≈ 1.66 µM); in the assay with Streptomyces albus [21], 1 µg/mL (≈ 1.66 µM); in the assay on Streptomyces albus [22], 20 µg/mL (≈ 33.3 µM); in the assay with Streptomyces albus [23] it was 10 µg/mL (≈ 16.6 µM); with Streptomyces albus [24] it was 6 µg/mL (≈ 9.99 µM); in the assay on Streptomyces albus [25], 10 µg/mL (≈ 16.6 µM). For the same molecule, the MIC was 10 µg/mL (≈ 16.6 µM) against Streptomyces albus [26]; 20 µg/mL (≈ 33.3 µM) in the assay on Streptomyces albus [27]; 1 µg/mL (≈ 1.66 µM) in the assay with Streptomyces albus [28]; 1 µg/mL (≈ 1.66 µM) against Streptomyces albus [29]; 1 µg/mL (≈ 1.66 µM) in the assay on Streptomyces albus [30]; > 200 µg/mL in the assay on Streptomyces lydicus. The molecule also registered an MIC with Streptomyces albus [31] of 20 µg/mL (≈ 33.3 µM).

As to `COC(=O)[C@@H]1[C@H](O)[C@H](C)[C@H](O)[C@H](C)/C=C\C=C(/C)C(=O)Nc2c(C)c(OC(C)=O)c3c(c2O)C(=O)C(C)=C2OCOC(=C23)/C(C)=C/[C@@](C)(O)[C@H](O)[C@@H](C)[C@H]1O` [STREPTOVARICIN], the MIC in the assay on Streptomyces albus [1] was 200 µg/mL (≈ 260 µM); against Streptomyces albus [2] it was 200 µg/mL (≈ 260 µM); against Streptomyces albus [3] it was 200 µg/mL (≈ 260 µM); with Streptomyces spectabilis it was > 200 µg/mL; against Streptomyces albus [4], 80 µg/mL (≈ 104 µM); in the assay with Streptomyces albus [5] it was 70 µg/mL (≈ 90.9 µM). In addition, the MIC against Streptomyces albus [6] was 200 µg/mL (≈ 260 µM); in the assay on Streptomyces albus [7], 70 µg/mL (≈ 90.9 µM); with Streptomyces albus [8], 80 µg/mL (≈ 104 µM); with Streptomyces albus [9] it was 200 µg/mL (≈ 260 µM); with Streptomyces albus [10] it was 200 µg/mL (≈ 260 µM); with Streptomyces albus [11], 70 µg/mL (≈ 90.9 µM). The MIC with Streptomyces albus [12] and against Streptomyces albus [13] was 200 µg/mL (≈ 260 µM) each time.
